How the values were obtained:
[1] = Bidirectional MDCK-MDR1 permeability; format: in vitro ADME; conditions: dog; for Papp B→A at 90 min, 10 μM: MDCK-MDR1, pH 7.4, Papp (B-to-A), MDCK-MDR1 Transwell
Procedure, shortened: (§1)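 MDCK-mdr1 cells (passage 5) were grown on polycarbonate Transwell supports for 3 days and rinsed with warm HBSS. They were pre-incubated 30 min at 37 °C in HBSS with 10 mM HEPES and 0.25% BSA, pH 7.4, then TEER was measured. Test compound at 10 μM went to the apical donor (A-to-B) or basolateral donor (B-to-A) side, at 37 °C with light agitation. Receiver was sampled at 30, 60 and 90 min and analysed by LC-MS/MS. Papp came from dQ/dt, area 1.12 cm2 and initial donor concentration. Atenolol and propranolol were references.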

[2] = tested on: P-glycoprotein (MDR1); assay: Bidirectional MDCK-MDR1 permeability; format: in vitro ADME; conditions: dog, MDCK-MDR1, pH 7.4
Procedure, shortened: as §1

[3] = tested on: CFA-induced nociceptive hypersensitivity in rats; assay: CFA-induced inflammatory pain model, von Frey mechanical nociception; format: in vivo, Sprague-Dawley rats; conditions: i.p.; for effect on CFA-induced nociceptive hypersensitivity: 17.8 mg/kg; for duration of effect in CFA model: 65 and 66 at 17.8 mg/kg, 2 at 32 mg/kg
[4] = molecular target: T1, hLPA5 (Homo sapiens, UniProt Q9H1C0); assay: LPA5 calcium mobilization assay; format: cell-based
T1 sequence (Q9H1C0 whole entry): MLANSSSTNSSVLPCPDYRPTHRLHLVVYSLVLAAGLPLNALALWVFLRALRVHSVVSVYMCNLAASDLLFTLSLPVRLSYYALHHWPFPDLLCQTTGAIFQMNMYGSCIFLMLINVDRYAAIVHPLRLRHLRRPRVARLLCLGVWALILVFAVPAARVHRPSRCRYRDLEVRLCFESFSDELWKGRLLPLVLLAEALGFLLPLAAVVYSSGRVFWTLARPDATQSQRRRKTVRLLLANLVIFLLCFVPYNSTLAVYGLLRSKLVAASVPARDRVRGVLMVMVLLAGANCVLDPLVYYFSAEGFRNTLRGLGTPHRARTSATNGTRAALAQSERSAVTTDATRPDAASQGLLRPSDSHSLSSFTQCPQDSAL
Procedure, shortened: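 RH7777-hLPA5 cells were plated on poly-D-lysine at 20,000 cells/well in 0.2% FBS medium for 18–20 h at 37 °C. They were loaded 45 min with Calcium 5 dye in HBSS, 20 mM HEPES and 2.5 mM probenecid, pH 7.4. Eight test-compound concentrations were pre-incubated for 15 min at 37 °C, then hexadecyl LPA 16:0 EC80 (30 nM) was added at 10 s. Fluorescence (485/525 nm) was read every 1 s for 90 s. IC50 came from a three-parameter logistic fit of RFU. Duplicate determinations; two or at least three independent experiments.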

[5] = molecular target: T1, hLPA5; assay: LPA5 TR-FRET Lance Ultra cAMP assay; format: cell-based
[6] = Metabolic stability in rat liver microsomes; format: in vitro ADME; conditions: pH 7.4
Procedure, shortened: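 Rat liver microsomes (0.5 mg/mL protein) were used in 100 mM potassium phosphate, pH 7.4, at 37 °C, with NADPH at 1 mM final. Samples were taken at 0, 5, 15, 30 and 45 min and quenched 1:1 in cold acetonitrile containing labetalol and glyburide. Parent was measured by LC-MS/MS, and half-life and in vitro clearance were calculated. Two independent experiments in duplicate.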

[7] = tested on: LPA1–LPA4 receptors; assay: LPA1–LPA3 calcium mobilization; format: cell-based; conditions: 10 μM in Ca2+ for LPA1–LPA3 and cAMP for LPA4
Procedure, shortened: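 Selectivity was tested with test compound at 10 μM. LPA1–LPA3 calcium mobilization was run externally in CHO cells over-expressing each receptor, under the provider's protocols. LPA4 was a TR-FRET cAMP assay in LPA4-overexpressing CHO cells, following the LPA5 cAMP method but against 250 nM hexadecyl LPA 16:0 (EC80).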

[8] = molecular target: dopamine D3 (Homo sapiens, UniProt P35462); assay: NIMH PDSP radioligand binding, D3
dopamine D3, sequence (P35462 whole entry): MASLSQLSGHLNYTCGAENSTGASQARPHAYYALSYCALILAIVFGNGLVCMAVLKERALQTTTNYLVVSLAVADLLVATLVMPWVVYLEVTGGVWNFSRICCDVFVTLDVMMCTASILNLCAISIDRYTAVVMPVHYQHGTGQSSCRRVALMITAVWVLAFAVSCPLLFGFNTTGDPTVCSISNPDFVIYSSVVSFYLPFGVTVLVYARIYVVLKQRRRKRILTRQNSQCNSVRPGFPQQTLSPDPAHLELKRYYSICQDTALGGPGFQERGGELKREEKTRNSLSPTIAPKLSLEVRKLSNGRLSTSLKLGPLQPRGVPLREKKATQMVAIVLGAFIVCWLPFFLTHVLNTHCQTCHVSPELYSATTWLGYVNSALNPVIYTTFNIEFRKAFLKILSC

[9] = tested on: fentanyl-induced mechanical hypersensitivity in rats; assay: Fentanyl; format: in vivo; conditions: i.p.
[10] = Plasma protein binding; format: in vitro ADME; conditions: rat
Procedure, shortened: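 Equilibrium dialysis: test compound or controls at 1 μM in rat plasma, in triplicate, against buffer across a 12–14K MWCO cellulose membrane. Incubation ran 6 h at 37 °C with light agitation to equilibrium. Plasma and buffer were extracted with cold acetonitrile/methanol (1:1) and quantified by LC-MS/MS against standard curves. Acebutolol (low-bound) and warfarin (high-bound) served as controls.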

[11] = tested on: >50 GPCRs (NIMH Psychoactive Drug Screening Program panel); assay: NIMH PDSP radioligand binding panel; conditions: < 50% inhibition at 10 μM or pKi ≤ 6
[12] = tested on: CCI-induced mechanical allodynia in rats; assay: Chronic constriction injury; format: in vivo, Sprague-Dawley rats; conditions: i.p., 17.8 mg/kg
[13] = tested on: locomotor activity in rats; assay: Locomotor activity; format: in vivo; conditions: 17.8 mg/kg i.p., 60 min pretreatment, P > 0.05
[14] = tested on: MDCK-mdr1 cells; assay: Bidirectional MDCK-MDR1 permeability; format: in vitro ADME; conditions: MDCK-MDR1 Transwell, 10 μM
Procedure, shortened: as §1

Row | SMILES | Papp A→B at 90 min, 10 μM ([1]; MDCK-MDR1, pH 7.4) [×10⁻⁶ cm/s] | Papp B→A at 90 min, 10 μM [1] [×10⁻⁶ cm/s] | efflux ratio at 90 min, 10 μM [2] | effect on CFA-induced nociceptive hypersensitivity [3] | duration of effect in CFA model [3] | fold more potent than the 4-fluoro analog 65 ([4]; calcium assay) [fold] | fold less potent than 2 ([5]; cAMP assay) [fold] | CLint scaled at 0.75 h [6] [mL/min/kg] | LPA1–LPA4 inhibition [7] [%] | Ki [8] [nM] | dose achieving statistical significance in OIH model [9] [mg/kg] | effect on fentanyl-induced mechanical hypersensitivity (OIH) [9] | fraction unbound at 6 h, 1 μM [10] | affinity for panel receptors [11] | effect on CCI-induced mechanical allodynia [12] | effect on locomotor activity [13] | Papp (B-to-A) [14] | fold less potent than 2 ([4]; in both calcium mobilization and cAMP assays) | potency difference between cAMP and calcium mobilization assays ([5]; cAMP potency / calcium mobilization potency) [fold]
1 | C#CC1CCN(C(=O)c2cn(-c3ccc4scc(C)c4c3)c(=O)c3cc(OC)c(OC)cc23)CC1 [Compound 66, 4-(4-Ethynylpiperidine-1-carbonyl)-6,7-dimethoxy-2-(3-methylbenzo[b]thiophen-5-yl)isoquinoli-n-1(2H)-one] | 30.4 | 38.7 | < 2.5 | markedly alleviated nociceptive hypersensitivity | ~ 5 h | 2 | 1.7 | 74.7 | <50 | 380 | 5.6 | dose-dependently and significantly mitigated this mechanical hypersensitivity | 0.01 | no significant affinity for most of the receptors | completely reversed this hypersensitivity condition | did not have any measurable effect on the locomotor activity |  |  | 
2 | COc1cc2c(C(=O)N3CCC(F)CC3)cn(-c3ccc4scc(C)c4c3)c(=O)c2cc1OC [Compound 65, 4-(4-Fluoropiperidine-1-carbonyl)-6,7-dimethoxy-2-(3-methylbenzo[b]thiophen-5-yl)isoquinolin-1(2H)-one] |  | 31.1 | < 2.5 | markedly alleviated nociceptive hypersensitivity | ~ 5 h |  |  | 48.4 | <50 |  |  |  |  | no significant affinity for most of the receptors |  |  | 30.4 10^−6 cm/s | 1.5–2 fold | 4.9

Reference: publication PMC10155261 (European journal of medicinal chemistry, 2022)
